The target of series [1] is T1, Cytochrome P450 1A1 (Homo sapiens, UniProt P04798).
T1 sequence (P04798 whole entry): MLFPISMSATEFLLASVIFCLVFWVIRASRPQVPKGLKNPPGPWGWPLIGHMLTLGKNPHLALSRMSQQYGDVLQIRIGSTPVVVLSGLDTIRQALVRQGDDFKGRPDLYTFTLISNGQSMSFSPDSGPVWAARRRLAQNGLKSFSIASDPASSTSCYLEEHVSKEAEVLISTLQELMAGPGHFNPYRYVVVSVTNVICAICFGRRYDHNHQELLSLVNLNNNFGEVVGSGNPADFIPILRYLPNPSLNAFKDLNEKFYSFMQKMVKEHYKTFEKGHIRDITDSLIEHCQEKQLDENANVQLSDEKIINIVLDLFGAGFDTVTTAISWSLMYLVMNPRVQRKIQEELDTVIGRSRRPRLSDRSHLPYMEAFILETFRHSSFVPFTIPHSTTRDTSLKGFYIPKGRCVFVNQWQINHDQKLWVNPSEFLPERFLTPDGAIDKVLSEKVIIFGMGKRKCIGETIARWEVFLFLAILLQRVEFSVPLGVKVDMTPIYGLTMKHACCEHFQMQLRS
Kind of series: Inhibition of human CYP1A1 expressed in human HEK293 cells using 7-ethoxyresorufin as substrate preincubated for 30 mins followed by substrate additon and measured after 60 mins by fluorescence based assay. Type of series: cell-based. Summed up:
(§1)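 The assay used live recombinant human HEK293 cells grown in suspension, each cell line expressing a single CYP (CYP1A1 or CYP1B1). Percent inhibition was read at 10 μM, and IC50 values were determined. Values are mean ± SD of three independent experiments. Alpha-naphthoflavone served as the reference inhibitor.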

The target of series [2] is T1, Cytochrome P450 1A1. Kind of series: Inhibition of human CYP1A1 expressed in sacchrosomes using 7-ethoxyresorufin as substrate by fluorescence based assay. The procedure, abridged:
(§2)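 Enzymes were microsomal preparations isolated from recombinant baker's yeast (Sacchrosomes). Compounds were screened at 10 μM for percent inhibition, and IC50 values were also determined. Values are mean ± SD of three independent experiments. Alpha-naphthoflavone served as the positive control.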

Series [3] has as its target T2, CYP1A1 (Homo sapiens, UniProt P04798).
T2 sequence (P04798 whole entry): T1 sequence (P04798 whole entry)
Put plainly: Inhibition of human CYP1A1 expressed in sacchrosomes at 10 uM using 7-ethoxyresorufin as substrate by fluorescence based assay relative to control. The conditions noted are these: sacchrosomes expressing human CYP1A1, probe 7-ethoxyresorufin. Summed up: as §2

Series [4] concerns the target T3, Cytochrome P450 1B1 (Homo sapiens, UniProt Q16678).
T3 sequence (Q16678 whole entry): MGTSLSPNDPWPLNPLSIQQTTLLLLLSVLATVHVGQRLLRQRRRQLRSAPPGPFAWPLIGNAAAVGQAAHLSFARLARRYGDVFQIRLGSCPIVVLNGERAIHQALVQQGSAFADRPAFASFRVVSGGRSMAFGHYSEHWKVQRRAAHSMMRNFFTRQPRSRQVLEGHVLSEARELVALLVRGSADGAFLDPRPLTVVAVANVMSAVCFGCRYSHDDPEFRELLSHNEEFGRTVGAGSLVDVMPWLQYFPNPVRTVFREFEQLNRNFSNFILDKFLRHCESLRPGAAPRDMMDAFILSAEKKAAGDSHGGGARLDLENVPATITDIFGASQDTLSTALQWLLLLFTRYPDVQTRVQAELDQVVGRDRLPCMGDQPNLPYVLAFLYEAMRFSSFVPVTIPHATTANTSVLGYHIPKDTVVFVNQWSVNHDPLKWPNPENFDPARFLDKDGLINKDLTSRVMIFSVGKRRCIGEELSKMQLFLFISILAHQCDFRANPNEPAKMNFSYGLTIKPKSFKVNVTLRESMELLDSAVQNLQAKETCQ
Put plainly: Inhibition of human CYP1B1 expressed in human HEK293 cells using 7-ethoxyresorufin as substrate preincubated for 30 mins followed by substrate additon and measured after 60 mins by fluorescence based assay. Type of series: ADME, cell-based. The procedure, abridged: as §1

The target of series [5] is T1, Cytochrome P450 1A1. Put plainly: Inhibition of human CYP1A1 expressed in HEK293 cells assessed as reduction in CYP1A1 mediated […] induced-toxicity by measuring EC50 at 3 times of IC50 concentration by MTT assay relative to control. Type of series: cell-based. Further details: scale not given: the % may be the effect or the level left. Summed up: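 Adherent HEK293 cells transfected with pcDNA3.1/hCYP1A1 were exposed to B[a]P over 0.05–100 µM, with inhibitor at 3x its IC50 from the suspension HEK293-CYP1A1 assay. The EC50 of B[a]P for cell growth inhibition was derived. Cells transfected with empty plasmid were used for comparison. Values are mean and SD of three independent experiments.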
A general note: Formazan colour is commonly taken as a measure of viable cells.

The target in series [6] is T3, Cytochrome P450 1B1. Put plainly: Inhibition of human CYP1B1 expressed in sacchrosomes using 7-ethoxyresorufin as substrate by fluorescence based assay. Type of series: ADME. Summed up:
as §2

Series [7] deals with T2, CYP1A1. Kind of series: Inhibition of human CYP1A1 expressed in human HEK293 cells at 10 uM using 7-ethoxyresorufin as substrate preincubated for 30 mins followed by substrate additon and measured after 60 mins by fluorescence based assay relative to control. The note with it: HEK293 cells expressing human CYP1A1, probe 7-ethoxyresorufin, time 90 min. In kind it is cell-based. Summed up:
as §1

The test system of series [8] is MCF7. Kind of series: Cell cycle arrest in human MCF-7 cells over expressing CYP1A1 assessed as down regulation of CyclinD1 after 24 hrs by western blotting assay. In kind it is functional, cell-based. The procedure, abridged:
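Cyclin D1 was detected by Western blot, with β-tubulin as loading control. Untreated cells served as control.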
For orientation: In western blotting, separated proteins are transferred to a membrane and probed.

The subject of series [9] is MCF7. Kind of series: Induction of cell cycle arrest in human MCF7 over expressing CYP1A cells assessed as accumulation at G0/G1 phase incubated for 24 hrs by PI staining based flow cytometric analysis (Rvb =54.3 %). Type of series: functional. (A flow cytometer gives signals particle by particle.)
The test system of series [10] is MCF7. Put plainly: Induction of cell cycle arrest in human MCF7 over expressing CYP1A cells assessed as accumulation at S phase incubated for 24 hrs by PI staining based flow cytometric analysis (reference value: 20.1%). Type of series: functional.
For series [11], the system named is MCF7. Put plainly: Induction of cell cycle arrest in human MCF7 over expressing CYP1A cells assessed as accumulation at G2/M phase incubated for 24 hrs by PI staining based flow cytometric analysis (reference value: 22.6%). Type of series: functional.
Series [12] has as its system MCF7. Kind of series: Antiproliferative activity against human MCF-7 cells overexpressing CYP1A1 assessed as reduction in cell viability. Type of series: functional, cell-based. The procedure, abridged: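 MCF-7 cells transfected with pcDNA3.1/CYP1A1 and selected in G418 (1 mg/mL, then […]) to give the stable MCF7-1A1 line. CYP1A1 expression was confirmed by Western blot and 7-ethoxyresorufin enzyme assay. The line was subcloned repeatedly. The reported value is the EC50 for inhibition of proliferation.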

The source made the active and inactive calls. No cut-off for these calls is given here.

The values that follow come from ChEMBL document CHEMBL4673221, “Furanoflavones pongapin and lanceolatin B blocks the cell cycle and induce senescence in CYP1A1-overexpressing breast cancer cells” (Bioorg Med Chem, 2018).

The term IC50 denotes the point on the concentration scale where inhibition reaches its midpoint. As a reminder, the inhibition is how much of the control response was suppressed. A word on the EC50: it is the concentration needed to bring the measured effect to its halfway point.

Consider `COc1c(-c2cc(-c3ccccc3)n(-c3ccc(C#N)cc3)n2)ccc2occc12`, for which the concentration for half-maximal inhibition (IC50) is 490 nM against Cytochrome P450 1A1 [1], 280 nM at Cytochrome P450 1A1 [2], 5.7 µM against Cytochrome P450 1B1 [4] and more than 20 µM at Cytochrome P450 1B1 [6]. The same compound showed an inhibition at 10 µM on CYP1A1 [3] of more than 70%. In addition, at Cytochrome P450 1A1 [5], the Activity worked out at 91%. Further, the inhibition at 1 h, 10 µM at CYP1A1 [7] was more than 84%.
Turning to `COc1c(C(=O)/C=C(\O)c2ccc3c(c2)OCO3)ccc2occc12` [OVALITENONE], the IC50 against Cytochrome P450 1A1 [1] came to 480 nM; at Cytochrome P450 1A1 [2], 280 nM; against Cytochrome P450 1B1 [4], 1.5 µM; at Cytochrome P450 1B1 [6], 0.6 µM.
`O=c1cc(-c2ccccc2)oc2c1ccc1ccccc12` [ALPHA-NAPHTHOFLAVONE]: the result in the series on MCF7 [8] was Active. Also, the Activity is listed as 55.4% in the series on MCF7 [9], 24.1% in the series with MCF7 [10] and 20.5% in the series with MCF7 [11]. Besides, the concentration giving a half-maximal response (EC50) in the series with MCF7 [12] was more than 20 µM.
Take `COc1c(-c2cc(-c3ccccc3)nn2-c2ccc(C#N)cc2)ccc2occc12`: the half-inhibitory concentration (IC50) at Cytochrome P450 1A1 [1] came to 8600 nM; at Cytochrome P450 1A1 [2], 6800 nM; against Cytochrome P450 1B1 [4], 25.5 µM; against Cytochrome P450 1B1 [6], 6.2 µM. For the same compound, at CYP1A1 [3], the inhibition at 10 µM is more than 70%. For the same compound, the inhibition at 1 h, 10 µM against CYP1A1 [7] was more than 84%.
Take `COc1c(C(=O)/C=C(\O)c2ccccc2)ccc2occc12` [PONGAMOL]: the IC50 is 4400 nM on Cytochrome P450 1A1 [1], 2400 nM against Cytochrome P450 1A1 [2], 4.5 µM against Cytochrome P450 1B1 [4] and 3.9 µM against Cytochrome P450 1B1 [6]. Moreover, the Activity at Cytochrome P450 1A1 [5] stood at 73%.
`COc1c(-c2ccccc2)oc2c(ccc3occc32)c1=O` [KARANJIN]: the half-maximal inhibitory concentration (IC50) on Cytochrome P450 1A1 [1] is 30 nM; on Cytochrome P450 1A1 [2] it was 2700 nM; against Cytochrome P450 1B1 [4] it was 0.03 µM; against Cytochrome P450 1B1 [6] it was 4.1 µM.
As to `O=c1cc(-c2ccc3c(c2)OCO3)oc2c1ccc1occc12` [PONGAGLABRONE], the IC50 against Cytochrome P450 1A1 [1] came to 6400 nM; at Cytochrome P450 1A1 [2] it was 8200 nM; against Cytochrome P450 1B1 [4], 6.8 µM; against Cytochrome P450 1B1 [6], 3.4 µM.
On to `COc1c(-c2cc(-c3ccccc3)nn2-c2ccccc2[N+](=O)[O-])ccc2occc12`, for which the inhibition at 10 µM against CYP1A1 [3] was determined as 31.6%.
For the compound `O=c1cc(-c2cccc(O)c2)oc2c1ccc1occc12`, the IC50 came to 240 nM at Cytochrome P450 1A1 [1], 690 nM on Cytochrome P450 1A1 [2], 1.2 µM against Cytochrome P450 1B1 [4] and 3.8 µM at Cytochrome P450 1B1 [6].
